{
  "source": "ChEMBL document CHEMBL1275416",
  "about": "“Chlamydia pneumoniae growth inhibition in cells by the steroid receptor antagonist RU486 (mifepristone)” (Antimicrob Agents Chemother, 2008)",
  "key": {"[1]": {"system": "Chlamydia pneumoniae", "test": "Antimicrobial activity against Chlamydia pneumoniae infected in HEp-2 cells assessed as a reduction in 16S rRNA transcript at 2 uM after 72 hrs by RT-PCR in presence of cycloheximide", "assay_type": "functional, organism-based", "outline": "(§1)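 Infected HEp-2 cells (5 x 10^5 cells/well) were treated with RU486 2 µM with or without cycloheximide 1 µg/ml. Total RNA was extracted at harvest. C. pneumoniae 16S rRNA was quantified by real-time RT-PCR (50 cycles, melt-curve check), and copies per reaction were taken from a standard curve of diluted C. pneumoniae DNA. Means ± SD, three experiments.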"}, "[2]": {"test": "Cytotoxicity against human Hep2 cells at >2 uM", "assay_type": "cell-based", "details": "hep-2"}, "[3]": {"system": "Chlamydia pneumoniae", "test": "Antimicrobial activity against Chlamydia pneumoniae infected in HEp-2 cells at 2 uM after 72 hrs in presence of cycloheximide", "assay_type": "functional, organism-based", "outline": "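Infected HEp-2 cells were held 72 h with RU486 2 µM and/or cycloheximide 0.1 to 10 µg/ml, with untreated and ethanol controls. Infective progeny in cell lysates was counted by IFU assay on HEp-2 monolayers with FITC anti-Chlamydia antibody staining. Means ± SD of three experiments.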"}, "[4]": {"system": "Chlamydia pneumoniae", "test": "Antimicrobial activity against Chlamydia pneumoniae infected in HEp-2 cells 0.02 to 2 uM after 72 hrs", "assay_type": "functional, organism-based", "outline": "(§2)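 HEp-2 cells were infected with C. pneumoniae (MOI 10, centrifuged at 800 x g for 1 h at room temperature) and washed. They were seeded at 5 x 10^4 cells/well and cultured 72 h with RU486 (0.02 to 2 µM; ethanol vehicle control). Freeze-thaw lysates were serially diluted 10-fold onto HEp-2 monolayers, spun, grown 72 h at 37°C with cycloheximide 1 µg/ml, and FITC anti-Chlamydia stained for IFU counts. Means of three experiments.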"}, "[5]": {"system": "Chlamydia pneumoniae", "test": "Antimicrobial activity against Chlamydia pneumoniae infected in HEp-2 cells assessed as a reduction in 16S rRNA transcript at 2 uM after 24 hrs by RT-PCR in presence of cycloheximide", "assay_type": "functional, organism-based", "outline": "as §1"}, "[6]": {"system": "Chlamydia pneumoniae", "test": "Antimicrobial activity against Chlamydia pneumoniae infected in HEp-2 cells assessed as inhibition of bacterial replication at 2 uM after 24 hrs", "assay_type": "functional, organism-based", "outline": "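Time course: infected HEp-2 cells (MOI 10, centrifugation-assisted) were incubated with or without 2 µM RU486 for up to 72 h. At each time point, infective progeny in freeze-thaw lysates was titrated on fresh HEp-2 monolayers by IFU assay (72 h with cycloheximide 1 µg/ml, FITC anti-Chlamydia staining). Means ± SD, three experiments.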"}, "[7]": {"system": "Chlamydia pneumoniae", "test": "Antimicrobial activity against Chlamydia pneumoniae infected in HEp-2 cells assessed as growth inhibition at 2 uM pretreated for 1 hr before infection", "assay_type": "functional, organism-based", "outline": "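Before infecting HEp-2 cells, the bacteria were pretreated with 2 µM RU486 for 1 h or left untreated. Cells were then cultured with or without RU486 2 µM or cycloheximide 1 µg/ml. Infective progeny in 72 h lysates was assessed by IFU assay. Means ± SD of three experiments.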"}, "[8]": {"test": "Cmax in pregnant women at 800 mg, po", "assay_type": "ADME, organism-based", "design": "dose 800 mg, route oral", "details": "female, human, in vivo"}, "[9]": {"system": "Chlamydia pneumoniae", "test": "Antimicrobial activity against Chlamydia pneumoniae infected in HEp-2 cells at 20 uM", "assay_type": "functional, organism-based"}, "[10]": {"system": "Chlamydia pneumoniae", "test": "Antimicrobial activity against Chlamydia pneumoniae infected in HEp-2 cells at 2 uM after 72 hrs", "assay_type": "functional, organism-based", "outline": "as §2"}, "[11]": {"test": "Cytotoxicity against human Hep2 cells at 20 uM", "assay_type": "cell-based", "details": "hep-2, 20 µM"}, "[12]": {"system": "Chlamydia pneumoniae", "test": "Antimicrobial activity against Chlamydia pneumoniae infected in HEp-2 cells assessed as a reduction in 16S rRNA transcript at 2 uM after 24 hrs by RT-PCR", "assay_type": "functional, organism-based", "outline": "as §1"}, "[13]": {"system": "Chlamydia pneumoniae", "test": "Antimicrobial activity against Chlamydia pneumoniae infected in HEp-2 cells", "assay_type": "functional, organism-based", "outline": "as §2"}, "[14]": {"system": "Chlamydia pneumoniae", "test": "Antimicrobial activity against Chlamydia pneumoniae infected in HEp-2 cells assessed as a reduction in 16S rRNA transcript at 2 uM after 72 hrs by RT-PCR", "assay_type": "functional, organism-based", "outline": "as §1"}},
  "note": "The source made the active and inactive calls. No cut-off for these calls is given here.",
  "data": [
    {"molecule": "CC#C[C@]1(O)CC[C@H]2[C@@H]3CCC4=CC(=O)CCC4=C3[C@@H](c3ccc(N(C)C)cc3)C[C@@]21C", "note": "[MIFEPRISTONE]", "values": [
      {"measurement": "Activity", "setting": "[1]", "value": "inactive"},
      {"measurement": "Activity", "setting": "[2]", "value": "Toxic"},
      {"measurement": "Activity", "setting": "[3]", "value": "Active"},
      {"measurement": "Activity", "setting": "[4]", "value": "Dose-dependent effect"},
      {"measurement": "Activity", "setting": "[5]", "value": "inactive"},
      {"measurement": "inhibition", "setting": "[6]", "value": "Active"},
      {"measurement": "Activity", "setting": "[7]", "value": "inactive"},
      {"measurement": "Cmax", "setting": "[8]", "value": 2500, "unit": "ng/mL"},
      {"measurement": "Activity", "setting": "[9]", "value": "Active"},
      {"measurement": "Activity", "setting": "[10]", "value": "Active"},
      {"measurement": "Activity", "setting": "[11]", "value": "Toxic"},
      {"measurement": "Activity", "setting": "[12]", "value": "Active"},
      {"measurement": "Activity", "setting": "[13]", "value": "Active"},
      {"measurement": "Activity", "setting": "[14]", "value": "Active"}
    ]}
  ]
}
